Experimental data: ChEMBL document CHEMBL5107950, “Structure-based design of haloperidol analogues as inhibitors of acetyltransferase Eis from Mycobacterium tuberculosis to overcome kanamycin resistance” (RSC Med Chem, 2021)
In brackets after ≈: the same amount, converted by molar mass. Activity calls are given as the source filed them. The rule behind the calls is not given here.

Experiments:
N-acetyltransferase Eis [1] = biological target: T1, N-acetyltransferase Eis (Mycobacterium tuberculosis (strain ATCC 25618 / H37Rv), UniProt P9WFK7); assay: Inhibition of Mycobacterium tuberculosis Eis assessed as Eis-mediated kanamycin acetylation preincubated for 10 mins followed by substrate addition and measured for 2 to 5 mins using acetyl-CoA as substrate in presence of kanamycin by UV-Vis spectroscopy analysis
T1 sequence (P9WFK7 whole entry): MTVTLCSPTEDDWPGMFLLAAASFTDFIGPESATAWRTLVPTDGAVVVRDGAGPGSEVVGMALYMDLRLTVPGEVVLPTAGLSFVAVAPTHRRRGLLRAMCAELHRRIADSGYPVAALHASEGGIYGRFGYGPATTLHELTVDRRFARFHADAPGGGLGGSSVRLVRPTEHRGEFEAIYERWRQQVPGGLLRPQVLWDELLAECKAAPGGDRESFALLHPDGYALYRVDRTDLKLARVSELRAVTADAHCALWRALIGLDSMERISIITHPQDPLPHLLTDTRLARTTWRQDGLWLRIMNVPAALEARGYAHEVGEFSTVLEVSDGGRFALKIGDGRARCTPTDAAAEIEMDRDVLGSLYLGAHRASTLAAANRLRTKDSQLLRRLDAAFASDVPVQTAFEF
Method in brief: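 Recombinant Eis (1 µM) mixed with KAN (400 µM) in 50 mM Tris-HCl pH 8.0 and preincubated 10 min with 5-fold serially diluted inhibitor (10% DMSO in buffer). Reaction started with AcCoA and DTNB (2 mM each, as added). Absorbance read every 30 s for 20 min. Initial rates (first 2-5 min) fitted to Hill plot for IC50. At least triplicate.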

[2] = test system: Mycobacterium tuberculosis; assay: Potentiation of kanamycin-induced antibacterial activity against Mycobacterium tuberculosis H37Rv assessed as kanamycin MIC incubated for 1 day followed by kanamycin addition for 6 days and by Alamar blue assay; type: functional; details: 168 h, time 7 day
Method in brief: (§1)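 Mtb in 7H9 + 10% ADC, 0.05% Tween 80, 0.4% glycerol at 37 °C. Inoculum adjusted to OD600 0.2, diluted 1:25. Cells preincubated 24 h at 37 °C with compound (100 µL of 200 µM solution). KAN then added: H37Rv at 2.5 and 1.25 µg/mL; K204 at 10, 5, 2.5, 1.25 µg/mL. Incubated 6 days, AlamarBlue added, colour read at 24 and 48 h. MIC = lowest KAN with no colour change. At least twice in duplicate.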

[3] = test system: Mycobacterium tuberculosis; assay: Potentiation of kanamycin-induced antibacterial activity against Mycobacterium tuberculosis K204 assessed as kanamycin MIC incubated for 1 day followed by kanamycin addition for 6 days and by Alamar blue assay; type: functional; details: K204, 168 h, time 7 day; method in brief: as §1
N-acetyltransferase Eis [4] = biological target: T1, N-acetyltransferase Eis; assay: Competitive inhibition of Mycobacterium tuberculosis Eis assessed as reduction in Eis-mediated kanamycin acetylation preincubated for 10 mins followed by substrate addition and measured for 2 to 5 mins using acetyl-CoA as substrate in presence of kanamycin by Lineweaver-Burk plot analysis
Method in brief: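 Same DTNB-coupled Eis acetylation assay used for IC50, run as Michaelis-Menten kinetics with inhibitor at 0-1 μM. Vmax and Km from these fits used to determine mode of inhibition. Quadruplicate.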

[5] = test system: Mycolicibacterium smegmatis; assay: Antibacterial activity against Mycobacterium smegmatis mc2 155 assessed as inhibition of bacterial growth incubated upto 3 weeks hrs by resazurin dye based double-dilution method; type: functional; details: mc2 155, 504 h
Method in brief: (§2)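 Double-dilution broth MIC. Media: M. smegmatis, Mueller-Hinton; M. abscessus, 7H9 + 0.05% Tween80 + 0.4% glycerol; mc²6230, 7H9 + 0.05% tyloxapol, 0.5% glycerol, 10% OADC, 0.2% casamino acids, 24 µg/mL pantothenate; other mycobacteria, 7H9 + 0.05% Tween80, 0.4% glycerol, 10% ADC. Inoculum from agar set to 0.5 McFarland, then diluted 1:100.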

[6] = test system: Mycobacteroides abscessus; assay: Antibacterial activity against Mycobacterium abscessus ATCC 19977 assessed as inhibition of bacterial growth incubated upto 3 weeks hrs by resazurin dye based double-dilution method; type: functional; details: ATCC 19977, 504 h; method in brief: as §2
[7] = test system: Mycobacterium intracellulare; assay: Antibacterial activity against Mycobacterium intracellulare ATCC 13950 assessed as inhibition of bacterial growth incubated upto 3 weeks hrs by resazurin dye based double-dilution method; type: functional; details: ATCC 13950, 504 h; method in brief: as §2
Mycobacterium avium = assay: Antibacterial activity against Mycobacterium avium ATCC 25921 assessed as inhibition of bacterial growth incubated upto 3 weeks hrs by resazurin dye based double-dilution method; type: functional; details: ATCC 25921, 504 h; method in brief: as §2
[8] = test system: Mycobacterium tuberculosis; assay: Antibacterial activity against Mycobacterium tuberculosis H37Ra ATCC NRS22 assessed as inhibition of bacterial growth incubated upto 3 weeks hrs by resazurin dye based double-dilution method; type: functional; details: H37Ra ATCC NRS22, 504 h; method in brief: as §2
[9] = test system: Mycolicibacterium smegmatis; assay: Synergistic antibacterial activity against Mycobacterium smegmatis mc2 155 assessed as fold reduction in MIC value at 8 ug/ml in presence of spectinomycin by checkerboard assay; type: functional; details: dose 8 µg/ml
[10] = test system: Mycolicibacterium smegmatis; assay: Synergistic antibacterial activity against Mycobacterium smegmatis mc2 155 assessed as fold reduction in MIC value at 8 ug/ml in presence of clarithromycin by checkerboard assay; type: functional; details: dose 8 µg/ml
[11] = test system: Mycobacterium tuberculosis; assay: Antibacterial activity against Mycobacterium tuberculosis H37Rv assessed as inhibition of bacterial growth at 100 uM incubated for 24 hrs by Alamar blue assay; type: functional, organism-based
[12] = test system: Mycobacterium tuberculosis; assay: Antibacterial activity against Mycobacterium tuberculosis K204 assessed as inhibition of bacterial growth at 100 uM incubated for 24 hrs by Alamar blue assay; type: functional, organism-based
Escherichia coli = assay: Antibacterial activity against Escherichia coli MC1061 assessed as inhibition of bacterial growth incubated upto 3 weeks hrs by resazurin dye based double-dilution method; type: functional, organism-based
A549 = assay: Cytotoxicity against human A549 cells assessed as reduction in cell viability at 25 uM incubated for 24 hrs by resazurin assay; type: toxicity, cell-based; details: a549, 24 h
Method in brief: (§3)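 Resazurin viability assay in DMEM + 10% FBS, 1% penicillin/streptomycin, 37 °C, 5% CO₂. Seeding: HEK-293 and J774A.1 at 1×10^4 cells/mL, A549 at 5×10^3 cells/mL. After 24 h, compounds added (0.78-200 μM, 0.5% DMSO final). Resazurin added 24 h later, read after 6 h. 1% Triton X as positive control. Quadruplicate.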

HEK293 = assay: Cytotoxicity against human HEK293 cells assessed as reduction in cell viability at 25 uM incubated for 24 hrs by resazurin assay; type: toxicity, cell-based; details: hek293, 24 h; method in brief: as §3
J774.A1 = assay: Cytotoxicity against mouse J774.A1 cells assessed as reduction in cell viability at 25 uM incubated for 24 hrs by resazurin assay; type: toxicity, cell-based; details: j774.a1, 24 h; method in brief: as §3
[13] = Metabolic stability in human liver microsomes at 2 to 4 uM incubated for 30 mins by LC-MS/MS analysis; type: ADME, Microsome; details: dose 2-4 µM, read-out: Stability
[14] = Metabolic stability in mouse liver microsomes at 2 to 4 uM incubated for 30 mins by LC-MS/MS analysis; type: ADME, Microsome; details: dose 2-4 µM, read-out: Stability

Row | SMILES | IC50 (N-acetyltransferase Eis [1]) | MIC [2] | MIC [3] | Ki (N-acetyltransferase Eis [4]) | MIC [5] | MIC [6] | MIC [7] | MIC (Mycobacterium avium) | MIC [8] | fold change (FC) [9] | fold change (FC) [10] | inhibition [11] | inhibition [12] | inhibition (Escherichia coli) | Activity (A549) | Activity (HEK293) | Activity (J774.A1) | remaining at 0.5 h [13] | remaining at 0.5 h [14]
1 | O=C(CCCN1CCC(O)(c2ccc(Br)cc2)CC1)c1ccc(F)cc1 [BROMPERIDOL] | 520 nM | ≤ 1.25 µg/mL | 5 µg/mL | 240 nM | > 62.5 µM | > 62.5 µM | 62.5 µM (≈ 26.3 µg/mL) | 62.5 µM (≈ 26.3 µg/mL) | > 62.5 µM | 16 | 4 |  |  |  |  |  |  |  | 
2 | O=C(CCCN1CCC(O)(c2ccc(F)cc2)CC1)c1ccc(F)cc1 | 760 nM | ≤ 1.25 µg/mL | 5 µg/mL | 910 nM | > 62.5 µM | > 62.5 µM | > 62.5 µM | > 62.5 µM | > 62.5 µM | 16 | 4 |  |  |  |  |  |  |  | 
3 | CC(C)(C)c1ccc(C(=O)CCCN2CCC(O)(c3ccc(Br)cc3)CC2)cc1 | > 200000 nM |  |  |  | 15.6 µM (≈ 7.15 µg/mL) | > 62.5 µM | 7.8 µM (≈ 3.58 µg/mL) | 7.8 µM (≈ 3.58 µg/mL) | 3.9 µM (≈ 1.79 µg/mL) | 16 | 4 | Active | Active | Active | Toxic | Toxic | Toxic | 56% | 58%
4 | CC(C)(C)c1ccc(C(=O)CCCN2CCC(O)(c3ccc(Cl)cc3)CC2)cc1 | > 200000 nM |  |  |  | 15.6 µM (≈ 6.46 µg/mL) | > 62.5 µM | 7.8 µM (≈ 3.23 µg/mL) | 7.8 µM (≈ 3.23 µg/mL) | 3.9 µM (≈ 1.61 µg/mL) | 16 | 4 | Active | Active | Active | Toxic | Toxic | Toxic | 60% | 68%
